High-throughput results: PubChem BioAssay, The Scripps Research Institute Molecular Screening Center
Rows were chosen to be rich in hits. Some 0.55% of all compounds tested hit in one or more screens of this group.
V1aR counter – V1a receptor agonism, counter-screen for OXTR agonists. AID 2797. activation, % at 3 µM. CHO-V1R cells, Fluo-8 calcium fluorescence, agonist mode; 0% DMSO, 100% 3 nM vasopressin. actives 0.25% (n = 320,000);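 active = activation above the mean activation of all tested compounds plus 3 SD, per screening run, cut at about 20% in these data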;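 note: signal is peak over basal fluorescence ratio across a 100 second FLIPR read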
zfTRPN1 agonist – activates the zebrafish TRPN1 channel; activation, % at 3 µM; AID 1424; actives 0.18% (n = 220,000); HEK293 zebrafish TRPN1-YFP, Fluo-8 calcium fluorescence; 100% = response to 87 µM carbachol;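 active = activation above its plate's cutoff, the mean activation of test wells on that plate plus 3 SD, cut at about 19% in these data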;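 note: 0% = DMSO alone and 100% = 87 µM carbachol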
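Assay system: Zebrafish TRPN1-YFP in HEK293 cells | Incubation: Dye loading 1 h at 37 °C, then 30 min room temperature | Measured by: Kinetic Fluo-8 fluorescence, ex 470-495, em 515-575 nm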
OXTR potentiator – potentiators of human oxytocin receptor | P30559 | CHO-OTR cells, Fluo-8 calcium fluorescence, potentiator mode; 0% = oxytocin EC15, 100% = EC100 | activation, % at 3 µM | actives 0.061% (n = 320,000) | AID 2445;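 active = activation above that plate's cutoff, the mean activation of tested compounds plus 3 SD, cut at about 6.6% in these data, passing the limit was not always enough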;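 note: 100% uses oxytocin at 75 nM as the full agonist control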
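Material: CHO-OTR cells, human receptor; compound dosing: single dose, 3.0 µM nominal final compound concentration; schedule: 6 min compound pre-incubation at room temperature, 100 s kinetic read; measured by: kinetic Fluo-8 calcium fluorescence; read-out basis: % activation vs EC15 and EC100 oxytocin; controls: EC15 oxytocin alone as 0%, 75 nM oxytocin as 100%; replicates: singlicate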
OXTR ag – agonists of human oxytocin receptor; P30559; AID 2435; actives 0.32% (n = 320,000); CHO-OTR cells, Fluo-8 calcium fluorescence; normalized: DMSO 0%, oxytocin 100%; activation, % at 3 µM;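 active = activation above the mean of all tested compounds plus 3 SD, cutoff set per screening run, cut at about 20% in these data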;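 note: peak over basal fluorescence ratio from a 100 s FLIPR kinetic read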
TRPML3 ag – human mucolipin-3 channel agonism; Q8TDD5; AID 1448; HEK293 TRPML3-YFP, Fluo-8 calcium fluorescence; 100% = the carbachol control signal; activation, % at 3 µM; actives 0.29% (n = 220,000);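 active = activation above its plate's cutoff, the mean activation of the plate's test wells plus 3 SD, cut at about 12% in these data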;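 note: 0% = DMSO only wells and 100% = carbachol wells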
Target sequence (Q8TDD5 whole entry, looked up): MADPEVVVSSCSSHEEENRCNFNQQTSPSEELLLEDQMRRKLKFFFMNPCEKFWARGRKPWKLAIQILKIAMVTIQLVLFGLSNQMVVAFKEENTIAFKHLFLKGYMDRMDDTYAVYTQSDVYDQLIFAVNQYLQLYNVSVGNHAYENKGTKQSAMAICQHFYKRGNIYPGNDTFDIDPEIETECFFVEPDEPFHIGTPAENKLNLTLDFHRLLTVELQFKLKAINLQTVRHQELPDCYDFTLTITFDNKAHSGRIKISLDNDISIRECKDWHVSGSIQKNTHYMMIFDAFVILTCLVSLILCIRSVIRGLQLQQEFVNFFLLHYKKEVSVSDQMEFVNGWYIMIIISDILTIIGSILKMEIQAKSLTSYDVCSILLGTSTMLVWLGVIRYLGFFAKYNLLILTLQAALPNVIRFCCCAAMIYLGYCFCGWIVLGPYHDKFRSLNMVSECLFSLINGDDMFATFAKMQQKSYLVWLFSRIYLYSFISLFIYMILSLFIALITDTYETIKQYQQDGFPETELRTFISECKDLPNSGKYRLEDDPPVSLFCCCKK
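Material: HEK293 cells stably carrying human TRPML3-YFP; compound dosing: single dose, 3 µM final nominal compound, 0.3% DMSO final; incubation: 1-h 37 °C dye load, 5-s basal, 120-s post-compound reads; technique: Fluo-8 intracellular calcium fluorescence, excitation 470-495 nm, emission 515-575 nm; read-out basis: percent activation from peak-to-basal fluorescence ratio, scaled between DMSO and carbachol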
The depositor's hits bear a star; x = no result shown.

SMILES	V1aR counter	zfTRPN1 agonist	OXTR potentiator	OXTR ag	TRPML3 ag
CCn1c(=O)c(C(=O)NNC(=O)c2ccccc2Cl)c(O)c2ccccc21	41*	x	-15	22*	x
Cc1c(S(=O)(=O)N2CCN(c3ccc(F)cc3)CC2)c(=O)n(C)c(=O)n1C	2	x	4	0	x
CC(Oc1cc2oc(=O)cc(-c3ccccc3)c2cc1Cl)C(=O)NCC1CCC(C(=O)O)CC1 (configuration not stated)	1	x	-1	0	x
COc1ccc(-c2nn(-c3ccccc3)cc2C2CC(c3cccs3)=NN2C(=O)CCCC(=O)O)cc1 (configuration not stated)	7	2	-12	8	1
CCOc1ccc(NS(=O)(=O)c2ccc(C(=O)N3CC(C)OC(C)C3)cc2)cc1 (configuration not stated)	51*	x	-13	58*	x
O=C1OC2(c3ccccc31)c1cc(I)c(O)c(I)c1Oc1c2cc(I)c(O)c1I	659*	x	-26	670*	x
CCCOc1ccc(OC(=O)c2ccc(Br)o2)cc1	64*	0	-24	42*	0
Cc1cc(NC(=O)COC(=O)[C@@H](NS(=O)(=O)c2ccccc2)C(C)C)no1	3	1	0	0	0
CCCc1ccc(C(C)NC(=S)NCc2ccc(F)cc2)cc1 (configuration not stated)	21*	x	-17	21*	x
COc1ccc(N2C(=O)C(F)(F)C2c2cccc(F)c2)cc1 (configuration not stated)	1	-1	-12	-2	3
Cc1ccc(/C=N/n2c(-c3cccs3)n[nH]c2=S)cc1	-1	-2	-13	-3	0
O=C1c2cccc3c(N4CCCCC4)ccc(c23)C(=O)N1c1ccccc1O	41*	36*	-36	43*	18*
CCCC(=O)Nc1nc(C(=O)OCC)cs1	1	1	-3	1	1
Cn1c2c(c(=O)n(C)c1=O)C(C(F)(F)F)(C(F)(F)F)N=C(c1ccc(Cl)cc1)N2	8	29*	-8	14	20*
CCCC1=NN2C(=N)/C(=C\c3cc(C)n(Cc4ccccc4)c3C)C(=O)N=C2S1	43*	3	-18	48*	0
Cc1ccc(-c2c(C(=O)N/N=C/c3ccsc3)nnn2-c2nonc2N)cc1	36*	x	-20	39*	x
O=C(Cc1cccs1)N(Cc1cccs1)C1(C(=O)NC2CCCC2)CCCCC1	28*	-1	-19	24*	-2
CNC(=O)NC(=O)CN1C(=O)NC2(CCOc3ccccc32)C1=O (configuration not stated)	0	x	-18	0	x
COC(=O)c1ccc(NC(=O)Nc2cccc(F)c2)cc1	13	19*	-16	13	10
O=C1N/C(=N\S(=O)(=O)Cc2ccccc2)S/C1=C/c1cc([N+](=O)[O-])ccc1O	63*	64*	-13	43*	31*
CCOC(=O)C1C(=O)C=C(/C=C/c2ccc(N(C)C)cc2)CC1c1ccccc1 (configuration not stated)	45*	5	-16	38*	5
CC[C@@H](C(=O)[C@@H](C)[C@@H](O)[C@H](C)CCc1ccc(C)c(O)c1C(=O)O)[C@H]1O[C@](CC)([C@H]2CC[C@](O)(CC)[C@H](C)O2)C[C@@H]1C	42*	x	-9	32*	x
Cc1ccc(Cn2nnc(C(=O)Nc3cc(C)ccc3C)c2N)cc1	23*	5	-9	20*	4
Cc1ccc(SC/C(O)=C(\C#N)c2nc3ccccc3s2)cc1	8	1	-30	11	1
CN1CCc2c(n(CC(O)CNCc3ccccc3)c3ccccc23)C1=O (configuration not stated)	0	-1	-6	0	1
SMILES	V1aR counter	zfTRPN1 agonist	OXTR potentiator	OXTR ag	TRPML3 ag
N#C/C(=C/c1ccc(N2CCOCC2)o1)C(=O)Nc1ccccc1	x	72*	x	x	36*
COc1cc(/C=C2\S/C(=N/S(=O)(=O)Cc3ccccc3)NC2=O)c([N+](=O)[O-])cc1OC	2	1	3	2	1
Cc1cc(C)cc(NC(=O)CSc2nnnn2-c2cccnc2)c1	-1	x	-7	0	x
CCN1/C(=C/c2ccc3cc(C)ccc3[n+]2C)Sc2ccc3sccc3c21	x	17	x	x	9
COc1ccc(/C=C2\CCCc3c2nc2ccccc2c3C(=O)O)cc1OC	14	40*	-9	2	19*
COc1cccc(NC(=O)Nc2nc(SC)ns2)c1	10	x	-8	12	x
O=S(=O)(c1cnc(Cl)c(Cl)c1)N1CCCc2ccccc21	-1	-2	-1	-2	0
CCOc1cccc(C(=O)N(Cc2cccc(F)c2)C2CCS(=O)(=O)C2)c1 (configuration not stated)	1	x	-1	0	x
CCOc1cc(/C=C2/SC(=S)N(Cc3ccccc3)C2=O)ccc1O	37*	x	-16	26*	x
CC(C)(C)N(NC(=O)Nc1ccc(F)cc1)C(=O)c1ccccc1	1	1	-2	0	0
O=P(CCCCCCCCCP(=O)(c1ccccc1)c1ccccc1)(c1ccccc1)c1ccccc1	24*	-2	-21	20*	-1
C[C@H]1COC(=O)[C@H](CC(=O)OC(C)(C)C)C/C=C\C[C@H](CC(=O)N(CCO)Cc2ccccc2)C(=O)N1	0	x	-6	0	x
Cc1ccc(-c2c(C(=O)N/N=C/c3cccs3)nnn2-c2nonc2N)cc1	17	x	-10	18	x
COc1ccc(S(=O)(=O)N(C)C[C@H]2Oc3ccc(NC(=O)Cc4cn(C)c5ccccc45)cc3C(=O)N([C@@H](C)CO)C[C@@H]2C)cc1	1	x	-8	2	x
COC(=O)C1(c2ccccc2)NC(c2cccs2)C2C(=O)N(c3ccccc3)C(=O)C21 (configuration not stated)	21*	-2	-19	23*	0
Cc1cccc2c3c([nH]c12)CCN(C)C3	1	x	-15	1	x
CCOc1ccc(NS(=O)(=O)c2ccc(NC(=S)NC(=O)C(C)C)cc2)cc1	8	3	-17	9	4
